Source: PubChem BioAssay (Broad Institute)
SR-BI DiI-HDL act = activators of SR-BI mediated DiI-HDL uptake, primary screen, ldlA[mSR-BI] CHO cells, DiI fluorescence; hit rate 0.096% among 320,000; 3 h; 100 = double the neutral-control signal; AID 504775, 2011; activation, % at 12.5 µM;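 active = mean replicate activation of at least 60% and every replicate at or above 60%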;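 note: 0% = median plate neutral-control signal and 100% = twice that signal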
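Assay system: LDL receptor-deficient CHO ldlA cells overexpressing murine SR-BI / Medium: BSA-supplemented, HEPES-buffered Ham's F12, pH 7.4 / Probe or stimulus: DiI-labelled HDL at 10 µg/mL final / Timing: compound with DiI-HDL co-incubation, 3 h at 37 °C / Technique: bottom-read cell fluorescence after medium removal, ex 550/em 595 nm / Measure: HDL uptake via cellular fluorescence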
miR122 inh = miR-122 Renilla sensor signal increase in Huh7, primary screen, miR-122 inhibitor project, cell-based, single point, plate reader | activation (reporter increase), % at 12.5 µM | hit rate 0.3% among 340,000 | Huh7 miR-122 Renilla luciferase sensor, 48 h; neutral wells = 0, positive control = 100 | AID 602342, 2012;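 active = mean replicate activation score at least 90 and every replicate individually at or above 90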;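 note: higher luciferase means less miR-122 activity so hits act as miR-122 inhibitors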
CAL PDZ FP-1 = CAL PDZ peptide-binding inhibitors, primary screen, biochemical, fluorescence polarization, Cer-tagged CAL PDZ, HTS | Golgi-associated PDZ and coiled-coil motif-containing protein (Homo sapiens), Q9HD26 | purified CAL PDZ, TMR-peptide fluorescence polarization, 1 h | inhibition, % at 20 µM | hit rate 0.02% among 330,000;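 active = highest replicate inhibition of at least 40%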;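 note: plate controls were DMSO neutral control wells for no effect and unlabeled competitor peptide control wells for full effect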
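material = purified tagged CAL PDZ domain construct (CerCALP) | buffer or medium = sodium phosphate/NaCl buffer pH 7.4 with TCEP, IgG, Thesit | reagent = TMR-labelled reporter peptide T*-PRC34 bound in PDZ groove | incubation = 1 h room-temperature incubation prior to read | measured by = fluorescence polarization (mP) | evaluation = percent inhibition from loss of millipolarization | control set = unlabelled peptide and DMSO controls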
CAL PDZ FP-2 = untagged CAL PDZ binding inhibitors, primary screen, biochemical, fluorescence polarization, HTS | Golgi-associated PDZ and coiled-coil motif-containing protein (Homo sapiens), Q9HD26 | purified CAL PDZ, TMR-peptide fluorescence polarization, 1 h | inhibition, % at 24.9 µM | hit rate 0.92% among 300,000;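 active = mean inhibition of at least 30% with at least half of replicates also reaching 30%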;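 note: 0% = DMSO neutral control and 100% = excess unlabeled competitor peptide PRC23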
SR-BI DiI inh = inhibitors of SR-BI mediated HDL lipid uptake, primary screen, ldlA[mSR-BI] cells, fluorescence, single point. Scavenger receptor class B member 1 (Mus musculus), Q61009. ldlA[mSR-BI] CHO cells, DiI-HDL uptake fluorescence, 3 h. inhibition, % at 12.5 µM. hit rate 0.96% among 320,000. AID 488896, 2010;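 active = mean replicate inhibition of at least 70% and a set share of replicates each scoring 70 or more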;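 note: 0% = median of neutral control wells and 100% = median of positive control wells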
Target sequence (Q61009 whole entry, looked up): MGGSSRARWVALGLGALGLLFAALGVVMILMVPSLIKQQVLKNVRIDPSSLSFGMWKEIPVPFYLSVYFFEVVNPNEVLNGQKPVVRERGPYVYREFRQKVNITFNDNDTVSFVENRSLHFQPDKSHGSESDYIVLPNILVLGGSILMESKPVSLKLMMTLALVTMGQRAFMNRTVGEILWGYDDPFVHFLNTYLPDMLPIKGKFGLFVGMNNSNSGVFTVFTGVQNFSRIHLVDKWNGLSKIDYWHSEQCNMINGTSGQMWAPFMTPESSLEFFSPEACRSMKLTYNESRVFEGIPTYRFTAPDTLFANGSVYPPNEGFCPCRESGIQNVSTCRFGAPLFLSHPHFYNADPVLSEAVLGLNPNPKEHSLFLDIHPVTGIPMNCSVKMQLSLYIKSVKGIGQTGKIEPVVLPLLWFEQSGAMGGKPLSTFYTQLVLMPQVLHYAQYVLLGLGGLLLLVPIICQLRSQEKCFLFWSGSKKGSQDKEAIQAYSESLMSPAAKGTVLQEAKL
ARNT TACC3 PPI = disruptors of ARNT/TACC3 protein interaction, primary screen, biochemical, AlphaScreen, single concentration; Transforming acidic coiled-coil-containing protein 3 (Homo sapiens), Q9Y6A5; AlphaScreen His-ARNT PAS-B/GST-TACC3 binding, luminescence; TACC3 fragment carries E629A point mutation; inhibition, % at 9.99 µM; hit rate 0.66% among 390,000;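 active = mean inhibition of replicates at least 50% and at least half of replicates each reaching 50%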;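 note: 0% = complete ARNT plus TACC3 wells and 100% = ARNT alone without TACC3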
Active calls of the source: *; ? = inconclusive; . = not tested or not shown; [ ] = dose if it differs, or a comment. Compounds with a hit are over-represented: about 2.1% of the library has one in this group of screens.

SMILES	SR-BI DiI-HDL act	miR122 inh	CAL PDZ FP-1	CAL PDZ FP-2	SR-BI DiI inh	ARNT TACC3 PPI
COc1cc(/C=N/NC(=O)c2ccc(CN3C(=O)c4cccc5cccc3c45)cc2)cc(OC)c1O	-68	32	6	50*	68	2
COc1ccc2oc(=O)c(C(=O)Nc3ccccc3O)cc2c1	.	-2	18	78*	.	-2
CC(C(=O)c1ccccc1)n1c(N2CCOCC2)nc2c1c(=O)n(C)c(=O)n2C (stereo not drawn)	63*	6	-1	0	-63	21
CN(C(=O)c1cccc(C(F)(F)F)c1)C1CCCc2ccccc21 (stereo not drawn)	-2	1	-1	52*	2	.
CCCNC(=O)C[C@H]1CC[C@H]2[C@@H](COC[C@H](O)CN2C(=O)Nc2cccc(Cl)c2)O1	.	-2[16.7 µM]	.	.	.	-1
C[C@@H]1CN([C@@H](C)CO)C(=O)c2cc(NS(=O)(=O)c3ccc(F)cc3)ccc2O[C@@H](C)CCCCO[C@@H]1CN(C)C(=O)Nc1cccc2ccccc12	.	6[16.7 µM]	.	.	.	-4
NC(=S)N/N=C/c1ccccc1O	.	-14	-1	-1	.	73*
Cc1ccc(C(C(=O)NC(C)(C)C)N(CC2CCCO2)C(=O)CCC(=O)Nc2ccccn2)cc1 (stereo not drawn)	6	-7	0	84*	-6	5
CC1CCCCN1C(=O)COc1ccc(F)cc1 (stereo not drawn)	3	.	-1	44*	-3	2
CC(C)C(=O)Nc1cc(S(=O)(=O)Nc2ccc(Cl)cc2)ccc1Cl	21	.	-1	1	-21	-7
COc1ccc(OC)c(S(=O)(=O)Nc2ccc(-c3ccc4nnc(C)n4n3)cc2)c1	-10	.	-3	0	10	.
Cc1cccc(-c2nc(N)nc(N)n2)c1	13	.	0	34*	-13	-4
O=C(C=C1CCN(c2ncc(C(F)(F)F)cc2Cl)CC1)NNC(=O)Nc1ccccc1	21	22	-1	2	-21	0
COc1ccc(NS(=O)(=O)c2cc(C(=O)O)ccc2C)cc1	12	9	0	0	-12	1
COc1cc(NC(=O)c2cc(C(C)C)on2)c(OC)cc1Cl	-82	6	.	-5	82*	-5
c1ccc(-c2nc(-c3ccccn3)nc(-c3ccccn3)n2)nc1	11	4	0	-7	-11	51*
CC(NC(=O)C12CC3CC(CC(C3)C1)C2)C(=O)N/N=C/C1=C(N2CCOCC2)C(=C\c2cccc([N+](=O)[O-])c2)/CC1 (stereo not drawn)	-63	.	0	-4	63	-5
C[C@@H]1CN([C@H](C)CO)C(=O)c2cc(NC(=O)C3CCCCC3)ccc2O[C@@H](C)CCCCO[C@@H]1CN(C)S(C)(=O)=O	.	0[16.7 µM]	.	.	.	.
O=C(CCC(=O)N1CCOCC1)c1ccc(F)cc1	?	.	-6	33*	-292	-5
O=C(COc1ccc(S(=O)(=O)NC2CCCCC2)cc1)Nc1ccc2c(c1)OCCO2	-22	101*	0	-3	22	3
O=C(COC(=O)c1cc(S(=O)(=O)N2CCOCC2)ccc1Cl)Nc1ccc2c(c1)OCO2	-18	-2	-2	79*	18	-1
C[C@@H]1CN([C@@H](C)CO)C(=O)Cc2cc(NC(=O)NC3CCCCC3)ccc2O[C@H]1CN(C)S(=O)(=O)c1ccccc1	.	-16[16.7 µM]	.	.	.	0
COCCn1cnc2c(c1=O)c1nc3ccccc3nc1n2/N=C/c1cccc(OC)c1	-57	.	-3	34*	57	5
C/C(=N\NC(=O)c1cccc(N/N=C(\C)c2cc(O)ccc2O)c1)c1cc(O)ccc1O	-85	.	-2	0	85*	10
C[C@@H]1CCCCO[C@H](CN(C)C(=O)Nc2ccc(F)cc2)[C@H](C)CN([C@@H](C)CO)C(=O)c2cc(NC(=O)CCCN(C)C)ccc2O1	.	1[16.7 µM]	.	.	.	-8
SMILES	SR-BI DiI-HDL act	miR122 inh	CAL PDZ FP-1	CAL PDZ FP-2	SR-BI DiI inh	ARNT TACC3 PPI
C[C@H](CO)N1C[C@H](C)[C@@H](CN(C)C(=O)Nc2cccc3ccccc23)Oc2ccc(NC(=O)Nc3ccc(C(F)(F)F)cc3)cc2CC1=O	.	31[16.7 µM]	.	.	.	-7
O=C(N/N=C/c1cccc(O)c1)c1ccc2c(c1)OCCO2	-11	-1	-2	-5	11	1
COc1ccccc1C(=O)NNC(=O)c1ccc(O)cc1	.	1	.	.	.	.
O=S(=O)(Nc1cccc(F)c1)c1cccc2nsnc12	1	4	0	-6	-1	10
Nc1nc(N)nc(-c2cccc(Br)c2)n1	0	7	0	4	0	32
Cc1ccc(N=C2NC(=O)/C(=C/c3cn(C)c4ccccc34)S2)cc1C	-81	6	2	-1	81*	-25
CN(C)C(=O)[C@@H]1[C@@H](CO)[C@@H]2Cn3c(ccc(-c4ccncc4)c3=O)[C@H]1N2CC1CCCC1	.	-2[16.7 µM]	.	.	.	-5
C[C@H]1CN([C@@H](C)CO)S(=O)(=O)c2ccc(C#CC3CCCC3)cc2O[C@@H]1CN(C)Cc1cncnc1	.	60[16.7 µM]	.	.	.	.
CO[C@H]1CN(C)C(=O)c2cc(NC(=O)Nc3ccccc3F)ccc2OC[C@H](C)NC[C@H]1C	.	-3[16.7 µM]	.	.	.	.
COc1ccc(/C=N/n2cncn2)cc1Cn1cc([N+](=O)[O-])cn1	.	10	.	.	.	.
O=C1NC2(CCCCCC2)N=C1c1ccc(F)cc1	-2	-8	0	66*	2	-4
COc1ccc(-c2cn3cc([N+](=O)[O-])ccc3n2)cc1OC	10	.	0	60*	-10	9
Cc1cc(=O)[nH]c(N/N=C/c2ccccn2)n1	-1	.	1	-6	1	19
CC(Cl)C(=O)N1c2ccccc2CCc2ccccc21 (stereo not drawn)	-23	-5	0	-4	23	-9
Cc1nn(CC(=O)NCCc2ccccc2)c(=O)c2cccn12	.	-4	-3	46*	-19	4
O=C(COc1ccccc1)Nc1nc(-c2ccc(S(=O)(=O)N3CCOCC3)cc2)cs1	-54	16	.	-10	54	-2
O=C(C[C@@H]1CC[C@@H]2[C@H](COC[C@H](O)CN2Cc2ccccc2)O1)NCc1ccccc1Cl	.	2[16.7 µM]	.	.	.	-5
C/C=C/c1cnc2c(c1)C(=O)N([C@H](C)CO)C[C@@H](C)[C@@H](CN(C)Cc1ccc(F)cc1)O2	.	2[16.7 µM]	.	.	.	.
